# Measured values as given in publication PMC2577561 (Bioorganic & medicinal chemistry, 2008).
# Values joined by “and” are separate entries in the source; they are usually repeats but may differ in a detail not shown here. Identical values can stand only once.
# Tests used:
# [1] = cited from earlier work
# [2] = test system: cholera toxin-induced intestinal fluid secretion; conditions: in vivo; cited from earlier work
# CFTR = conditions: read-out: IC50, block of CFTR chloride conductance; full block; cited from earlier work
# FRT cells = experiment: Cytotoxicity, crystal violet staining; type: cell-based; conditions: 50 μM, 48 h, crystal violet staining vs vehicle-treated cultures
# Method in brief: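 Confluent FRT monolayers exposed to test compound for 2 days, washed 3 times, fixed for 30 min and stained with 0.5% crystal violet for 10 min. Dye extracted in Sorenson's buffer (0.1 M sodium citrate, 50% ethanol, pH 4.2) and read at 650 nm absorbance. Percent staining from 8 wells per test, referenced to cell-free blanks and vehicle-treated cells.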
# [3] = Solubility in phosphate buffered saline by LC/MS; type: physicochemical; conditions: for Increase of water solubility compared with CFTRinh-172: in saline
# Method in brief: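 Saturated solution made by adding DMSO stock to phosphate buffered saline (final DMSO 2%). Sonicated 5 min at 25 °C, shaken 1 h at room temperature, then centrifuged at 15 000 rpm for 1 h. Supernatant quantified by LC/MS peak area against per-compound standard curves (1–15 or 1–100 μM, linear r > 0.998).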
# MDCK cell model = conditions: cited from earlier work
# human wildtype CFTR = human wildtype CFTR (Homo sapiens, UniProt P13569); experiment: Short-circuit current measurement of CFTR inhibition; type: cell-based; conditions: for CFTR inhibition activity (in words): short-circuit current, statements in running text; for IC50 (μM) / IC50: FRT cells expressing human wildtype CFTR; for IC50: IC50 (μM)
# Method in brief: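 FRT cells stably expressing human wildtype CFTR, grown on 1 cm2 filters to >1,000 Ω.cm2. Basolateral membrane permeabilized with amphotericin B (250 μg/ml, 30 min). Basolateral buffer in mM: 130 NaCl, 10 Na-HEPES, 10 glucose, pH 7.3. Apical side had 65 mM NaCl swapped for gluconate, giving a Cl− gradient. 37 °C, 95% O2/5% CO2. CFTR activated with 100 μM CPT-cAMP, then inhibitor added at stepped concentrations. Voltage-clamped apical current recorded; IC50 fitted.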
# [4] = Table 1, variations in Rings A and C
# [5] = Table 2, variations in Ring B and Linkers 1 and 2
# Sequence of human wildtype CFTR (P13569 whole entry): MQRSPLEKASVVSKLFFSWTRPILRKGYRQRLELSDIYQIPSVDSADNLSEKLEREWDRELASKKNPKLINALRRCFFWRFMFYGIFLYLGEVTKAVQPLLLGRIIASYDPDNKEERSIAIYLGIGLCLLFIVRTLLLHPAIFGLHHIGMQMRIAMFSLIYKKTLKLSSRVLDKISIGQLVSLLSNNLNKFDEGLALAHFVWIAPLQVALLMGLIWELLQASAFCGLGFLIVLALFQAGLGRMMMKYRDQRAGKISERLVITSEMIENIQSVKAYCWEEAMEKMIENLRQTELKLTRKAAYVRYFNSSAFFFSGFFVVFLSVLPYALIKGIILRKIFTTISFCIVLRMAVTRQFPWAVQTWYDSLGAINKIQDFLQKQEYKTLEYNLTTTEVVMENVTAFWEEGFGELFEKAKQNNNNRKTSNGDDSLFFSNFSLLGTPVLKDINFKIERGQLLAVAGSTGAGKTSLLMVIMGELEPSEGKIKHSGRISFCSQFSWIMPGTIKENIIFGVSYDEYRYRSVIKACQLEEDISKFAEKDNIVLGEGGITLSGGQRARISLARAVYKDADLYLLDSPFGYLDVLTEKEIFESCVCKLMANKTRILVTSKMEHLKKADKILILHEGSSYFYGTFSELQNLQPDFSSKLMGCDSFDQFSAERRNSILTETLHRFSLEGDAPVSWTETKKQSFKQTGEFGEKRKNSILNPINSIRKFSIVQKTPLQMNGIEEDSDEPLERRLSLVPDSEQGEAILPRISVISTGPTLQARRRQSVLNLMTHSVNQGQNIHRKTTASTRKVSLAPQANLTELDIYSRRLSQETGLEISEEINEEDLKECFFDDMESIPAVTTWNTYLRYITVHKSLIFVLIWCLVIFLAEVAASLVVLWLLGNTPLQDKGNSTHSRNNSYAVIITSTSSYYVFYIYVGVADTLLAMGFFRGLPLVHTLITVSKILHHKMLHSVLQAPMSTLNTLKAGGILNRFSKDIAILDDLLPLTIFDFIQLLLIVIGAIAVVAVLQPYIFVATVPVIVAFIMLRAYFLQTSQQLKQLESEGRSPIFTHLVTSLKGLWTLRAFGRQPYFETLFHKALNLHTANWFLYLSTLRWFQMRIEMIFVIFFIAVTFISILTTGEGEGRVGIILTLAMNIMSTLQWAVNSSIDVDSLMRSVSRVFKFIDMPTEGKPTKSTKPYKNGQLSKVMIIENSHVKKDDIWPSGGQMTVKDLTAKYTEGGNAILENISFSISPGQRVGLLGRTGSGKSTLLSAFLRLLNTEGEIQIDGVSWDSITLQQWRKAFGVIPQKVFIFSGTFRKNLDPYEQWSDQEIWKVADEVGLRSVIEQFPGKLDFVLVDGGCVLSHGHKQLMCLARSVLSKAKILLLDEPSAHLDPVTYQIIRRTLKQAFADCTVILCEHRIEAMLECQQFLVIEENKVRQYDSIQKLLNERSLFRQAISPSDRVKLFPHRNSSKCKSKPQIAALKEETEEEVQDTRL
compound,measurement,setting,value
"O=C(O)c1ccc(/C=C2\SC(=S)N(c3cccc(C(F)(F)F)c3)C2=O)cc1 [Compound 5, 4-[[4-Oxo-2-thioxo-3-[3-(trifluoromethyl)phenyl]-5-thiazolidinylidene]methyl]benzoic acid]",Excretion and metabolism (in words),[1],renal excretion with minimal metabolism
same,Toxicity (in words),[1],low toxicity
same,Cholera toxin-induced intestinal fluid secretion,[2],efficacy in reducing cholera toxin-induced intestinal fluid secretion
same,IC50,CFTR,< 500 nM
"O=C1/C(=C/c2ccc(-c3nn[nH]n3)cc2)SC(=S)N1c1cccc(C(F)(F)F)c1 [Compound 6, 5-[[4-(2H-Tetrazol-5-yl)phenyl]methylene]-2-thioxo-3-[3-(trifluoromethyl)phenyl]-4-thiazolidinone]",% Cell viability,FRT cells,reduced
same,Increase of water solubility compared with CFTRinh-172,[3]; listed as Tetrazolo-172,> 10 fold and 11 fold
same,Prevention of cyst formation,MDCK cell model,substantially better than by CFTRinh-172
O=C(O)c1ccc(/C=C2\SC(=S)N(c3ccc(F)c(C(F)(F)F)c3)C2=O)cc1 [Compound 8],CFTR inhibition activity (in words),human wildtype CFTR,intermediate activity
O=C(O)c1cccc(/C=C2\SC(=S)N(c3ccc(F)c(C(F)(F)F)c3)C2=O)c1 [Compound 11],CFTR inhibition activity (in words),human wildtype CFTR,intermediate activity
Cc1cccc(N2C(=O)/C(=C/c3ccc(C(=O)O)cc3)SC2=S)c1 [Compound 12],CFTR inhibition activity (in words),human wildtype CFTR,less active
O=C1/C(=C/c2cc(Br)c(O)c(Br)c2)SC(=S)N1c1cccc(C(F)(F)F)c1 [Compound 14],CFTR inhibition activity (in words),human wildtype CFTR,modest inhibition activity
O=C1/C(=C/c2cc(Br)c(O)c(Br)c2O)SC(=S)N1c1cccc(C(F)(F)F)c1 [Compound 15],CFTR inhibition activity (in words),human wildtype CFTR,modest inhibition activity
"Cc1c(N2C(=O)/C(=C/c3ccc(C(=O)O)cc3)SC2=S)cccc1C(F)(F)F [Compound 18, 4-[[4-Oxo-2-thioxo-3-[2-methyl-3-(trifluoromethyl)phenyl]-5-thiazolidinylidene]methyl] benzoic acid]",% Cell viability,FRT cells,reduced
O=C(O)c1ccc(/C=C2\SC(=S)N(c3ccc(Cl)c(C(F)(F)F)c3)C2=O)cc1 [Compound 24],CFTR inhibition activity (in words),human wildtype CFTR,greatly reduced activity
O=C(O)c1ccc(/C=C2\SC(=S)N(c3cc(C(F)(F)F)ccc3Cl)C2=O)cc1 [Compound 30],CFTR inhibition activity (in words),human wildtype CFTR,greatly reduced activity
O=C(O)COc1cccc(/C=C2\SC(=S)N(c3cccc(C(F)(F)F)c3)C2=O)c1 [Compound 36],CFTR inhibition activity (in words),human wildtype CFTR,substantially reduced CFTR inhibition
O=C1/C(=C/c2ccc(O)c(O)c2)SC(=S)N1c1cccc(C(F)(F)F)c1 [Compound 38],IC50 (μM),human wildtype CFTR; [4],Inactive
COc1c(Br)cc(/C=C2\SC(=S)N(c3cccc(C(F)(F)F)c3)C2=O)c(O)c1Br [Compound 39],IC50 (μM),human wildtype CFTR; [4],Inactive
COc1cc(Br)ccc1/C=C1\SC(=S)N(c2cccc(C(F)(F)F)c2)C1=O [Compound 40],IC50 (μM),human wildtype CFTR; [4],Inactive
COc1ccc(/C=C2\SC(=S)N(c3cccc(C(F)(F)F)c3)C2=O)cc1 [Compound 41],IC50 (μM),human wildtype CFTR; [4],Inactive
NC(=O)c1ccc(/C=C2\SC(=S)N(c3cccc(C(F)(F)F)c3)C2=O)cc1 [Compound 42],IC50 (μM),human wildtype CFTR; [4],Inactive
O=C(NCCO)c1ccc(/C=C2\SC(=S)N(c3cccc(C(F)(F)F)c3)C2=O)cc1 [Compound 43],IC50 (μM),human wildtype CFTR; [4],Inactive
NCCNC(=O)c1ccc(/C=C2\SC(=S)N(c3cccc(C(F)(F)F)c3)C2=O)cc1 [Compound 44],IC50 (μM),human wildtype CFTR; [4],Inactive
CCOC(=O)c1ccc(/C=C2\SC(=S)N(c3cccc(C(F)(F)F)c3)C2=O)cc1 [Compound 45],IC50 (μM),human wildtype CFTR; [4],Inactive
CC(=O)OCOC(=O)c1ccc(/C=C2\SC(=S)N(c3cccc(C(F)(F)F)c3)C2=O)cc1 [Compound 46],IC50 (μM),human wildtype CFTR; [4],Inactive
"O=C(O)c1ccc(/C=C2\SC(=S)N(Cc3cccc(C(F)(F)F)c3)C2=O)cc1 [Compound 47, 4-[[4-Oxo-2-thioxo-3-[(3-(trifluoromethyl)phenyl)methyl]-5-thiazolidinylidene]methyl] benzoic acid]",IC50 (μM),human wildtype CFTR; [5],Inactive
"O=C(O)c1ccc(/C=C2\SC(=O)N(c3cccc(C(F)(F)F)c3)C2=O)cc1 [Compound 48, 4-[[3-[3-(trifluoromethyl)phenyl]-2,4-dioxo-5-thiazolidinylidene]methyl]benzoic acid]",Increase of water solubility compared with CFTRinh-172,[3],~ 25 fold
same,Reduction of CFTR inhibition potency compared with CFTRinh-172,human wildtype CFTR; short-circuit current assays,3.6 fold
O=C(O)c1ccc(NC2=C(Cl)C(=O)N(c3cccc(C(F)(F)F)c3)C2=O)cc1 [Compound 50],CFTR inhibition activity (in words),human wildtype CFTR,weak activity
"O=C(O)c1ccc(SC2CC(=O)N(c3cccc(C(F)(F)F)c3)C2=O)cc1 (stereo not drawn) [Compound 51, 4-[[2,5-dioxo-1-[3-(trifluoromethyl)phenyl]-3-pyrrolidinyl]thio]-benzoic acid]",CFTR inhibition activity (in words),human wildtype CFTR,moderate activity
"O=C(O)c1ccc(NC(=S)C2SC(=S)N(c3cccc(C(F)(F)F)c3)C2=O)cc1 (stereo not drawn) [Compound 52, 4-Oxo-[(3-trifluoromethyl)phenyl]-2-thioxo-N-[4-(carboxy)phenyl]-5-thiazolidinethio carboxamide]",Water solubility (in words),[3],highly water soluble
"O=C(O)c1ccc(NC(=S)C2SC(=S)N(c3cccc(C(F)(F)F)c3)C2=O)cc1O (stereo not drawn) [Compound 53, 4-Oxo-[(3-trifluoromethyl)phenyl]-2-thioxo-N-[(4-carboxy-3-hydroxy)phenyl]-5-thiazolidinethiocarboxamide]",Water solubility (in words),[3],highly water soluble
same,IC50,human wildtype CFTR; [5],11 µM
O=C1C(C(=S)Nc2ccc(S(=O)(=O)O)cc2)SC(=S)N1c1cccc(C(F)(F)F)c1 (stereo not drawn) [Compound 54],IC50,human wildtype CFTR; [5],25 µM
O=C(O)c1ccc(Nc2nc(-c3cccc(C(F)(F)F)c3)cs2)cc1 [Compound 59],CFTR inhibition activity (in words),human wildtype CFTR,weakly active
O=C(O)c1cc(Nc2nc(-c3cccc(C(F)(F)F)c3)cs2)ccc1O [Compound 60],CFTR inhibition activity (in words),human wildtype CFTR,weakly active
"O=C(O)c1ccc(Nc2nnc(-c3cccc(C(F)(F)F)c3)s2)cc1 [Compound 64, 4-[(5-(3-Trifluoromethylphenyl)-1,3,4-thiadiazol-2-yl)amino]-benzoic acid]",IC50 (μM),human wildtype CFTR; [5],Inactive
"O=C(O)c1ccc(-n2cc(-c3cccc(C(F)(F)F)c3)nn2)cc1 [Compound 68, 4-[4-[3-(trifluoromethyl)phenyl]-1H-1,2,3-triazol-1-yl]-benzoic acid]",IC50 (μM),human wildtype CFTR; [5],Inactive
O=C(O)c1ccc(-n2cc(-c3ccc(C(F)(F)F)cc3)nn2)cc1 [Compound 69],IC50 (μM),human wildtype CFTR; [5],Inactive
